Assay outcomes (PubChem BioAssay)
SUMO1 PPI mod: modulators of SUMO1 protein-protein interactions, primary screen, biochemical, uHTS. SUMO1 binding to a labelled peptide, TR-FRET, 1 h. inhibition, % at 20 µM. 360,000 compounds, 0.33% hits; in the data active means inhibition above about 37%
LMPTP inh: LMPTP phosphatase inhibitors, primary screen, biochemical, fluorescence intensity, uHTS; Low molecular weight phosphotyrosine protein phosphatase (Homo sapiens), P24666; recombinant LMPTP-A, OMFP fluorogenic substrate; inhibition, % at 20 µM; 360,000 compounds, 0.22% hits; AID 651560, 2012;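 active means compounds that cut the enzyme signal by at least half of the control window in the single-dose screen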;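 further: plate controls were DMSO wells with enzyme plus substrate for no effect and substrate without enzyme for full effect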
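Buffer or medium: Bis-Tris pH 6.0, DTT, detergent; Assay system: LMPTP-A enzyme; Quantity: 0.625 nM enzyme; Detection: endpoint fluorescence intensity; Times: 50 min dark incubation at room temperature; Controls: substrate-only low control, DMSO enzyme-plus-substrate high control; Doses: single 20 µM dose; Read-out: percent inhibition versus substrate-only and uninhibited controls; Reagent: 400 µM OMFP.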
STEP block: STEP phosphatase inhibitors, primary screen, biochemical, fluorescence intensity, uHTS | AID 588621, 2011 | inhibition, % at 20 µM | recombinant STEP, OMFP fluorogenic substrate | 360,000 compounds, 0.25% hits;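 active means inhibition at 20 µM, scaled per plate between control wells, above about 37%, limit read from the data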;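 further: 0% = DMSO with enzyme and substrate and 100% = substrate only without enzyme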
Target sequence (P54829 whole entry, looked up): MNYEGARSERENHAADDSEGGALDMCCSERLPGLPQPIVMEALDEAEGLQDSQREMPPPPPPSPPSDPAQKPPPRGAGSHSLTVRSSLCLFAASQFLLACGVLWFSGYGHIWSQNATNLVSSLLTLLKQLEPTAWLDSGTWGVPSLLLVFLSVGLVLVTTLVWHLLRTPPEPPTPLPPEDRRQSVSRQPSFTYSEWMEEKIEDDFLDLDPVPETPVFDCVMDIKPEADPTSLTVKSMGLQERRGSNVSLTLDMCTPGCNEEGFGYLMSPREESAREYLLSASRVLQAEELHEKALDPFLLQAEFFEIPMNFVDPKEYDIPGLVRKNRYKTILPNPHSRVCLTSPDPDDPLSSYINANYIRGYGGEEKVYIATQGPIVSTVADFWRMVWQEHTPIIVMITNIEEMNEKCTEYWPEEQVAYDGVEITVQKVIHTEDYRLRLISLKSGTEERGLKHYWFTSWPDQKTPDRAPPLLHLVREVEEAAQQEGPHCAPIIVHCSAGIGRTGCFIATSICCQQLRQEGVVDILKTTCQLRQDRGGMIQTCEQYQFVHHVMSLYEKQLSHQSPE
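Also added – OMFP at 25 µM · Test system – STEP tyrosine phosphatase · Technique – FITC-channel fluorescence of OMFP product · Schedule – 20 min at room temperature, dark · Evaluation – control-normalized % inhibition with plate pattern correction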
Scp1 inh: Scp-1 phosphatase inhibitors, primary screen, biochemical, colorimetric, uHTS. Carboxy-terminal domain RNA polymerase II polypeptide A small phosphatase 1 (Homo …. Recombinant Scp1, phosphopeptide, malachite green phosphate absorbance. inhibition, % at 20 µM. 340,000 compounds, 0.88% hits. AID 493091, 2011;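 active means inhibition above about 50% at 20 µM, limit read from the data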;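 further: plate controls were DMSO wells with enzyme for no effect and wells lacking enzyme for full effect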
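Times: enzyme reaction 45 min at room temperature, colour 5 min, stabilisation 30 min. Material: SCP-1 catalytic fragment, aa 76-261. Medium: Acidic Tris acetate buffer with magnesium and detergent. Signal: colorimetric free-phosphate detection, absorbance 630 nm. Read-out basis: % inhibition of SCP-1 phosphate liberation. Reagent: Phosphorylated 17-residue peptide substrate.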
DNMT1 block: human DNMT1 methyltransferase inhibitors, primary screen, biochemical, molecular beacon, fluorescence, HinP1I cleavage, uHTS | inhibition (reported as % activation of signal), % at 10 µM | 360,000 compounds, 0.83% hits | AID 588458, 2011; in the data active means inhibition above about 50%
* hit, by the source's call; i = inactive; nt = not tested or not shown; + = active, no number. Shown are actives, neighbours in structure and some others; about 1.7% of the full set was active somewhere.

SMILES	SUMO1 PPI mod	LMPTP inh	STEP block	Scp1 inh	DNMT1 block
CN1C(=O)C(CC#N)(C2(CC#N)C(=O)N(C)c3ccccc32)c2ccccc21 (centres undefined)	2	-1	2	0	7
Cc1ccc(-c2cc(=O)c3cc(F)ccc3[nH]2)cc1	9	-2	-4	-10	2
O=c1[nH]c(Nc2ccccc2Cl)cc2ccccc12	28	9	10	-6	85*
OC(CSc1ccccc1)CN1CCN(c2ccccc2)CC1 (centres undefined)	12	1	0	-3	1
CC(C)(C)N1C(=O)Cc2c1nc(N)c1c(N)nc(N3CCCCC3CO)c(C#N)c21 (centres undefined)	50*	28	12	9	6
Nc1ccc2c(c1)C/C(=C/c1ccco1)C2=O	40*	67*	10	73*	88*
CC(=O)NN1C(=O)/C(=C\c2ccccc2)SC1=S	-3	0	-1	-3	0
CCN(CC)S(=O)(=O)c1cc(NC(=O)Cn2ncc(Cl)c(Cl)c2=O)ccc1C	-1	24	-1	89*	50
Cc1ccc(NC(=O)c2ccc(OC(=O)CCN3C(=O)c4ccccc4C3=O)cc2)cc1	21	0	10	0	50*
O=C(O)c1c[nH]c2ccc(S(=O)(=O)N3CCN(c4ccc(F)cc4)CC3)cc2c1=O	4	59*	76*	17	9
COCCC(=O)N1CCC(Oc2ccc(C(=O)N3CCCCC3CCO)cc2)CC1 (centres undefined)	2	-1	-1	-5	0
N#Cc1c(-c2ccc(Cl)cc2)cc(-c2cccs2)nc1SCC(=O)O	2	92*	98*	90*	9
CCN(C(=O)CCc1nnc2ccc(NCc3ccco3)nn12)c1ccccc1	7	0	-1	3	-2
COCCOC(=O)c1[nH]c2c(c1C)C(=O)CC(c1ccc(N(C)C)cc1)C2 (centres undefined)	-3	4	4	-7	-13
O=C(Cc1nnc(NC(=O)c2ccccc2)s1)N/N=C\c1ccc(O)c(O)c1	1	3	2	31	59*
O=C(/C=C/c1ccncc1)c1ccc(NC(=O)c2ccccc2F)cc1	-3	57*	14	4	6
COc1cc(-c2cc(=O)c3c(C)cc(O)cc3o2)cc(OC)c1OC	7	-2	4	5	-7
O=C(O)c1cccc(-n2cccc2/C=C2/NC(=O)N(c3ccc(Cl)cc3)C2=O)c1	106*	81*	94*	81*	87*
Cc1ccc(-c2nn(-c3ccccc3)cc2C2CC(c3cccs3)=NN2C(=O)CCCC(=O)O)cc1 (centres undefined)	-11	1	29	89*	-8
O=C(Nc1cccc(Cl)c1)/C(=C\c1cccnc1)NC(=O)c1ccco1	0	-1	2	-3	-2
Cc1ccc(NC(=O)c2ccc(CNc3c(N4CCOCC4)c(=O)c3=O)cc2)cc1	19	0	-1	-9	3
CCC(C)Nc1nc(-c2ccc3c(c2)NC(=O)CO3)cs1 (centres undefined)	0	48*	-2	7	-6
CN(C)/C=C1\C=C2C(=O)c3ccccc3N2C1=O	-158	-72	i	-16	+
NCCCC[C@H]1NC(=O)[C@H](CCC(=O)O)NC(=O)c2cc([N+](=O)[O-])cc(I)c2OCC[C@@H](C(N)=O)NC1=O	nt	nt	nt	91*	nt
O=C(O)CCCN1C(=O)/C(=C\c2ccccc2OCc2ccccc2)SC1=S	14	5	4	-6	1
SMILES	SUMO1 PPI mod	LMPTP inh	STEP block	Scp1 inh	DNMT1 block
CC1=C(C(=O)Nc2cc(C(=O)NCc3ccccc3)ccc2C)SCCO1	35	-1	-3	nt	-6
O=C(Nc1ccccn1)c1onc2c1CCCC2	-2	1	-1	50*	4
CCN(CC(=O)Nc1ccccc1C(F)(F)F)C(=O)c1cc2c(s1)CCCCC2	0	1	-1	-5	1
S=C1Cc2ccccc2N1	77*	48	21	-7	83*
CC(=O)Oc1ccc2c(c1)Oc1cc(OC(C)=O)ccc1C21OC(=O)c2ccccc21	i	-1	-6	-5	+
CCCCC(CC)CN=C(N)NC(N)=NCCCCCCN=C(N)NC(N)=NCC(CC)CCCC (centres undefined)	86*	1	7	-12	-86
O=C(O)c1cc(N/N=C/c2cccc3ccccc23)ccc1Cl	7	-1	0	-3	2
COc1ccc(C(=O)COC(=O)c2cc(=O)c3ccccc3o2)cc1	-21	1	-3	-5	-2
Cc1[nH]n(-c2ccccc2)c(=S)c1C=Nc1ccc([N+](=O)[O-])cc1	-7	-2	-4	74*	6
COc1cc(C(=O)NCC(=O)OCc2ccc(F)cc2)cc(OC)c1OC	-1	-1	2	-1	1
Cc1ccc(S(=O)(=O)CCC(=O)OCC(=O)NCc2ccc(F)cc2)cc1	4	-1	-1	nt	3
COc1ccc(-c2oc3cc(O)c(OC)c(O)c3c(=O)c2OC)cc1O	-15	2	3	-5	-3
Cc1cc(=O)[nH]c2ccccc12	-2	-1	1	-10	1
COc1ccc(OC)c(C2NC(=S)NC(C)=C2C(=O)Nc2ccccn2)c1 (centres undefined)	-1	0	2	-3	1
O=C(O)C1C2C=CC(O2)C1C(=O)NCCC1=CCCCC1 (centres undefined)	4	-2	7	38	53*
CCc1c(C)nc2c(C#N)c(C)[nH]n2c1=O	54*	0	-2	-3	5
Cc1ccc(S(=O)(=O)N2CCOCC2)cc1C(=O)OCC(=O)Nc1ccc2[nH]c(=O)[nH]c2c1	82*	2	-1	1	2
CC(C)CN(C(=O)COC(=O)c1cccs1)c1c(N)n(Cc2ccccc2)c(=O)[nH]c1=O	3	1	-1	nt	5
COc1ccc(-c2cc3c(=O)n(CC(=O)N4CCCC4)ncn3n2)cc1	58*	1	-1	-8	14
CC1(C(=O)Nc2ccc3nc[nH]c3c2)CCN1C(=O)c1ccccc1CCc1ccccc1 (centres undefined)	1	1	0	nt	-6
CCNCc1cc(Br)c(OCC(=O)Nc2ccccc2)c(OC)c1	0	0	-2	-9	7
COc1ccc(Nc2nnc(-c3ccc(C(N)=O)cc3)c3ccccc23)cc1	1	0	1	-5	-7
Cc1nc2ccccc2c(=O)n1/N=C/c1ccc(O)c(O)c1O	70*	84*	17	8	78*
CN(C)c1ccc(NC(=S)c2ccc3ccccc3n2)cc1	-19	7	68*	-4	-5
